According to ChEMBL document CHEMBL2029273, “Structure-based design of potent and ligand-efficient inhibitors of CTX-M class A β-lactamase” (J Med Chem, 2012):
In brackets after ≈: the same amount, converted by molar mass. Activity calls are given as the source filed them. The calls are words filed in the database; no cut-off is given here.

How the values were obtained:
[1] = Inhibition of beta-lactamase CTX-M using nitrocefin as substrate
Escherichia coli [2] = experiment: Antibacterial activity against Escherichia coli expressing CTX-M-14 beta-lactamase; type: functional
Summary of the method: (§1)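 MIC per CLSI broth dilution in Mueller-Hinton medium. Compound dissolved in DMSO and diluted in medium, DMSO kept below 10%. Tested alone against clinical E. coli isolates carrying the named CTX-M enzyme. Values are the average of three independent experiments.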

Escherichia coli [3] = experiment: Antibacterial activity against Escherichia coli expressing CTX-M-9 beta-lactamase; type: functional; summary of the method: as §1
Escherichia coli [4] = experiment: Antibacterial activity against Escherichia coli expressing CTX-M-9 beta-lactamase assessed as inhibition zone at 15 to 30 ug by disk diffusion assay; type: functional, organism-based
Summary of the method: (§2)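 Disk diffusion: bacteria suspended in sterile water to 0.5 McFarland, diluted a further 10-fold and spread on Mueller-Hinton agar. Plates dried 10 min before disks were applied: cefotaxime 30 μg, inhibitor 30 μg, cefotaxime:inhibitor 30:15 or 30:30 μg, or solvent.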

Escherichia coli [5] = experiment: Antibacterial activity against Escherichia coli expressing CTX-M-9 beta-lactamase assessed as increase of cefotaxime inhibition zone at 15 to 30 ug by disk diffusion assay; type: functional, organism-based; summary of the method: as §2
Escherichia coli [6] = experiment: Antibacterial activity against Escherichia coli expressing CTX-M-14 beta-lactamase assessed as potentiation of cefotaxime MIC; type: functional
Summary of the method: (§3)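 Combination MIC per CLSI in Mueller-Hinton medium against clinical E. coli isolates carrying the named CTX-M enzyme. Inhibitor in DMSO (below 10%) was paired with cefotaxime at a 1:1 β-lactam:inhibitor ratio. Values are the average of three independent experiments.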

Escherichia coli [7] = experiment: Antibacterial activity against Escherichia coli expressing CTX-M-9 beta-lactamase assessed as potentiation of cefotaxime MIC; type: functional; summary of the method: as §3

Row | Structure (SMILES) | Ki ([1]; read-out: Ki) [µM] | also measured
1 | COC(=O)c1cccc(C(=O)Nc2cccc(-c3nnn[nH]3)c2)c1 | 6.9 | 
2 | CO/N=C(\C(=O)N[C@@H]1C(=O)N2C(C(=O)O)=C(COC(C)=O)CS[C@H]12)c1csc(N)n1 [CEFOTAXIME] |  | MIC (Escherichia coli [2]): 32 mg/L (≈ 70.3 µM); MIC (Escherichia coli [3]): 64 mg/L (≈ 141 µM)
3 | N#Cc1cc(Br)cc(C(=O)Nc2cccc(-c3nnn[nH]3)c2)c1 | 34.1 | 
4 | N#Cc1ccc(C(=O)Nc2cccc(-c3nn[nH]n3)c2)cc1 |  | Ki [1]: Not Active
5 | CC(=O)c1cccc(C(=O)Nc2cccc(-c3nnn[nH]3)c2)c1 | 10.2 | 
6 | O=C(Nc1cccc(-c2nnn[nH]2)c1)c1cccc(Cl)c1 | 6.2 | 
7 | O=C(Nc1cccc(-c2nnn[nH]2)c1)c1cccc2[nH]ccc12 | 6.6 | 
8 | COc1cccc(C(=O)Nc2cccc(-c3nnn[nH]3)c2)c1 | 17.1 | 
9 | N#Cc1cccc(C(=O)Nc2cccc(-c3nnn[nH]3)c2)c1 | 7.2 | 

More lines, in order of falling Ki ([1]; read-out: Ki), values ahead:

Row | Ki ([1]; read-out: Ki) [µM] | Structure (SMILES) | also measured
10 | 4.5 | Cc1cccc(C(=O)Nc2cccc(-c3nnn[nH]3)c2)c1 | 
11 | 3.8 | O=C(Nc1cccc(-c2nnn[nH]2)c1)c1cccc([N+](=O)[O-])c1 | 
12 | 3.1 | O=C(Nc1cccc(-c2nnn[nH]2)c1)c1cccc(C2CC2)c1 | 
13 | 2.7 | O=C(Nc1cccc(-c2nnn[nH]2)c1)c1cc(F)cc2[nH]cnc12 | 
14 | 1.9 | O=C(Nc1cccc(-c2nnn[nH]2)c1)c1ccc2[nH]ccc2c1 | 
15 | 1 | Nc1cc(C(=O)Nc2cccc(-c3nnn[nH]3)c2)cc(C(F)(F)F)c1 | 
16 | 0.63 | O=C(Nc1cccc(-c2nnn[nH]2)c1)c1cc(O)cc(C(F)(F)F)c1 | 
17 | 0.57 | O=C(Nc1cccc(-c2nnn[nH]2)c1)c1cc(O)cc(Br)c1 | 
18 | 0.089 | O=C(Nc1cccc(-c2nnn[nH]2)c1)c1cc(C(F)(F)F)cc2[nH]cnc12 | inhibition zone (IZ) (Escherichia coli [4]): inactive; inhibition zone (IZ) (Escherichia coli [5]): Dose-dependent effect; MIC (Escherichia coli [2]): ≥ 64 mg/L; MIC (Escherichia coli [3]): ≥ 64 mg/L; fold change (FC) (Escherichia coli [6]): 64; fold change (FC) (Escherichia coli [7]): 64
